High-throughput results: PubChem, The Scripps Research Institute Molecular Screening Center
Compounds with a hit are over-represented: about 4.5% of the library has one in this group of screens.
CHO parental Ca: signal in parental CHO cells, OX1R antagonist counter-screen; AID 463079; inhibition, % at 5.6 µM; 0.63% of 330,000 active; parental CHO-K1, ATP-induced calcium, Fluo-8 fluorescence;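 active means inhibition above that plate's mean sample inhibition plus 3 SD, cut at about 26% in these data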
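Assay system: untransfected parental CHO cell line. Also added: ATP agonist challenge. Dosing: one dose, 5.6 µM nominal. Measured by: Fluo-8 fluorescence. Read-out: % inhibition. Benchmarks: ATP wells versus no-ATP DMSO wells. Repeats: no replicates.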
OX1R antag-1: human HCRTR1 antagonism | O43613 | CHO/OX1R cells, Fluo-8 calcium fluorescence, orexin A | inhibition, % at 5 µM | 0.43% of 330,000 active | AID 434989;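 active means inhibition above its plate's threshold, mean inhibition of all tested compounds on the plate plus 3 SD, cut at about 37% in these data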
GPR7 antag: human neuropeptides B/W receptor 1 antagonism | inhibition, % at 4.4 µM | 1.1% of 290,000 active | GPR7-expressing cells, fluorescence antagonist assay; in the data active means inhibition above about 16%, passing the limit was not always enough;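 further: cells stimulated with the agonist NPW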
Target sequence (P48145 whole entry, looked up): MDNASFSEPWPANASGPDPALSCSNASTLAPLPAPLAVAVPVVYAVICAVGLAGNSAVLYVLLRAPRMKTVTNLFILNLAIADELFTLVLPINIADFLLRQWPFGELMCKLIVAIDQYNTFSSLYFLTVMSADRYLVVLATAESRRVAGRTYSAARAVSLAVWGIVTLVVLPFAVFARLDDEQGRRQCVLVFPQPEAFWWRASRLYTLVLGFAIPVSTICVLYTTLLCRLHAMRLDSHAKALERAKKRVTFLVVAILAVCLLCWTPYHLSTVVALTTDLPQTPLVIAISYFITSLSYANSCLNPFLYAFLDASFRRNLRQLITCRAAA
OX1R antag-2: blocks the human orexin 1 receptor; O43613; inhibition, % at 6.6 µM; 1.8% of 330,000 active; AID 485270; OX1R-expressing cells, FRET antagonist read-out; in the data active means inhibition mostly above about 38%, no sharp cut-off; inactive means mostly below about 40%
TAAR1 agonist: human TAAR1 agonism. activation, % at 3 µM. AID 624467. CHO RD-HGA16 TAAR1, Fluo-8 calcium fluorescence; vehicle wells 0%, saturating PEA agonist 100%. Q96RJ0. 0.99% of 360,000 active;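 active means activation above the mean activation of all test compounds in the run plus 3 SD, cut at about 38% in these data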
Target sequence (Q96RJ0 whole entry, looked up): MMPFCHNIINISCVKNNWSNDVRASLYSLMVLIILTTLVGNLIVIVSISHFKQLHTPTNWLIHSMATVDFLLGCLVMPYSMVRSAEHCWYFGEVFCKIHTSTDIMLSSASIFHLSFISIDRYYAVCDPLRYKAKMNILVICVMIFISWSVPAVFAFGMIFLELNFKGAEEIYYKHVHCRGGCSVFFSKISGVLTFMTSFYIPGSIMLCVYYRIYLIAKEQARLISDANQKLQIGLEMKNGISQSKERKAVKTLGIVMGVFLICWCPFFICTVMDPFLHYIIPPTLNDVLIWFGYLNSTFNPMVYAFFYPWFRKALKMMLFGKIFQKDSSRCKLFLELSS
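Benchmarks: low control DMSO, high control PEA (EC100); System: CHO RD-HGA16 cells carrying human TAAR1 plus Gα16; Detection: Fluo-8 fluorescence, 5 s baseline then 140 s kinetic read; Schedule: 17-24 h plating, Fluo-8 75 min 37 °C, 30 min RT; Read-out basis: % activation from peak over basal fluorescence ratio, DMSO-to-PEA scaled.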
TAAR1 antagonist: antagonists of human TAAR1. Q96RJ0. CHO RD-HGA16 TAAR1, Fluo-8 calcium fluorescence, antagonist. inhibition, % at 3 µM. 1.5% of 360,000 active. AID 624466;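 active means inhibition above a per-plate cutoff, the mean inhibition of test compounds on that plate plus 3 SD, cut at about 49% in these data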
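System: CHO RD-HGA16 cells bearing hTAAR1. Reagent: EC80 β-phenethylamine stimulus. Schedule: seeding 17-24 h prior, 75-min 37 °C, 30-min RT dye loading. Signal: Fluo-8 intracellular calcium dye fluorescence, real-time kinetic reads. Read-out: % inhibition from peak post-agonist over basal fluorescence ratio. Benchmarks: vehicle wells and EC80 agonist wells. Replicates: n of 1.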
Hits are given with their value.

Screening O=C(CCCC(=O)c1ccccc1)NCCc1ccccc1F returned CHO parental Ca inactive, OX1R antag-1 inactive, GPR7 antag inactive, OX1R antag-2 inactive, TAAR1 agonist 40 and TAAR1 antagonist 73.
For COCCOC(=O)c1c(C)n(C)c2ccc(OC(=O)N3CCOCC3)cc12 the results were CHO parental Ca inactive, OX1R antag-1 inactive, GPR7 antag inactive, OX1R antag-2 inactive, TAAR1 agonist inactive and TAAR1 antagonist inactive.
COc1ccc(CNc2ncnc3sccc23)cc1 was read as CHO parental Ca 44.7, OX1R antag-1 inactive, GPR7 antag inactive, OX1R antag-2 inactive, TAAR1 agonist inactive and TAAR1 antagonist inactive.
`CC(C)c1ccc(NC(=O)N2CCc3ccccc3C2)cc1` gave CHO parental Ca inactive, OX1R antag-1 inactive, GPR7 antag 41, OX1R antag-2 inactive, TAAR1 agonist inactive and TAAR1 antagonist inactive.
`CCn1c2ccccc2c2cc(/C=N/NC(=O)c3ccccc3)ccc21` gave CHO parental Ca inactive, OX1R antag-1 67.4, GPR7 antag inactive, OX1R antag-2 91.8, TAAR1 agonist inactive and TAAR1 antagonist inactive.
Screening COc1cc2sc3cc(NCc4ccc5c(c4)OCO5)ccc3c(=O)c2cc1OC returned CHO parental Ca inactive, OX1R antag-1 inactive, OX1R antag-2 50, TAAR1 agonist inactive and TAAR1 antagonist inactive.
Cc1cccc(NC(=S)NC(=O)CCc2ccccc2)c1C was read as CHO parental Ca inactive, OX1R antag-1 inactive, GPR7 antag inactive, OX1R antag-2 inactive, TAAR1 agonist inactive and TAAR1 antagonist inactive.
Screening CCN1CCN(C(c2nnnn2Cc2ccc3c(c2)OCO3)C(C)C)CC1 (centres undefined) returned CHO parental Ca inactive, OX1R antag-1 inactive, GPR7 antag inactive, OX1R antag-2 inactive, TAAR1 agonist inactive and TAAR1 antagonist inactive.
For NC(=O)C1CCN(c2cc(N3CCOCC3)ccc2[N+](=O)[O-])CC1 the results were CHO parental Ca inactive, OX1R antag-1 inactive, GPR7 antag inactive, OX1R antag-2 inactive, TAAR1 agonist inactive and TAAR1 antagonist inactive.
`O=C(N/N=C/c1ccccc1F)c1cc2c(ccc3ccccc32)o1` gave CHO parental Ca inactive, OX1R antag-1 inactive, GPR7 antag inactive, OX1R antag-2 inactive, TAAR1 agonist inactive and TAAR1 antagonist inactive.
Screening CNC(=O)c1cc2c(=O)n3cccc(C)c3nc2n(C(C)C)c1=N returned CHO parental Ca inactive, OX1R antag-1 inactive, GPR7 antag inactive, OX1R antag-2 inactive, TAAR1 agonist inactive and TAAR1 antagonist inactive.
For CCN(CC)C(=O)CSc1nc(-c2cccs2)cc(-c2cccs2)c1C#N the results were CHO parental Ca 58, OX1R antag-1 inactive, GPR7 antag inactive, OX1R antag-2 inactive, TAAR1 agonist inactive and TAAR1 antagonist 61.
For COc1ccc2c(C)cc(SCC(=O)c3ccc4c(c3)OCO4)nc2c1 the results were CHO parental Ca inactive, OX1R antag-1 inactive, GPR7 antag inactive, OX1R antag-2 40, TAAR1 agonist inactive and TAAR1 antagonist inactive.
`CCN1C/C(=C/c2ccc(OC)c(O)c2)C(=O)/C(=C/c2ccc(OC)c(O)c2)C1` gave CHO parental Ca inactive, OX1R antag-1 inactive, GPR7 antag inactive, OX1R antag-2 inactive, TAAR1 agonist inactive and TAAR1 antagonist inactive.
Screening COCC(=O)NC1CCN(CC(=O)Nc2ccc(OC)cc2[N+](=O)[O-])CC1 returned CHO parental Ca inactive, OX1R antag-1 inactive, GPR7 antag inactive, OX1R antag-2 41.2, TAAR1 agonist inactive and TAAR1 antagonist inactive.
O=[N+]([O-])c1ccccc1OCCCOc1cccc2cccnc12 was read as CHO parental Ca inactive, OX1R antag-1 inactive, GPR7 antag inactive, OX1R antag-2 inactive, TAAR1 agonist inactive and TAAR1 antagonist inactive.
CCCN1CCN(CCCNC(=O)C(CC)n2nc(C)n3c(cc4occc43)c2=O)CC1 (centres undefined) was read as CHO parental Ca inactive, OX1R antag-1 inactive, GPR7 antag inactive, OX1R antag-2 inactive, TAAR1 agonist inactive and TAAR1 antagonist inactive.
Screening CCOC(=O)N1CCN(C(=O)CSCC(=O)Nc2nc(-c3ccc(-c4ccccc4)cc3)cs2)CC1 returned CHO parental Ca 91, OX1R antag-1 53, GPR7 antag inactive, OX1R antag-2 48, TAAR1 agonist inactive and TAAR1 antagonist 70.
For O=C1/C(=C\c2cccc(O)c2)SC(=S)N1Cc1ccccc1 the results were CHO parental Ca inactive, OX1R antag-1 inactive, GPR7 antag inactive, OX1R antag-2 inactive, TAAR1 agonist inactive and TAAR1 antagonist inactive.
COc1cc(/C=N/NC(=O)NC23CC4CC(CC(C4)C2)C3)ccc1OCC(N)=O was read as CHO parental Ca inactive, OX1R antag-1 inactive, GPR7 antag inactive, OX1R antag-2 inactive, TAAR1 agonist inactive and TAAR1 antagonist 58.
COc1ccc(Cl)cc1C(=O)N(Cc1nc(-c2cccc(C)c2)no1)C(C)C was read as CHO parental Ca 47.3, OX1R antag-1 inactive, GPR7 antag inactive, OX1R antag-2 inactive, TAAR1 agonist inactive and TAAR1 antagonist inactive.
Cc1ccc(C)c(NC(=O)CSc2nc3ccccc3nc2N2CCOCC2)c1 was read as CHO parental Ca inactive, OX1R antag-1 inactive, GPR7 antag inactive, OX1R antag-2 inactive, TAAR1 agonist inactive and TAAR1 antagonist inactive.
Cc1ccc2c(c1)-c1nc3ccccc3cc1C2=NC1CCCCC1 was read as CHO parental Ca inactive, OX1R antag-1 inactive, GPR7 antag inactive, OX1R antag-2 inactive, TAAR1 agonist inactive and TAAR1 antagonist inactive.
`CCn1c(SCC(=O)Nc2nc(C)c(C)s2)nc2cccnc21` gave CHO parental Ca inactive, OX1R antag-1 inactive, GPR7 antag inactive, OX1R antag-2 75, TAAR1 agonist inactive and TAAR1 antagonist inactive.
`CN1CCN(CCCNC(=O)c2ccc(/C=C3\Sc4ccccc4N(Cc4ccccc4F)C3=O)cc2)CC1` gave GPR7 antag inactive, TAAR1 agonist inactive and TAAR1 antagonist inactive.
Screening Cc1cccc(NC(=O)c2cc3ccccc3o2)c1 returned CHO parental Ca inactive, OX1R antag-1 inactive, GPR7 antag 18, OX1R antag-2 inactive, TAAR1 agonist inactive and TAAR1 antagonist inactive.
CC1Cc2ccccc2N1C(=O)C1CCCN(S(=O)(=O)c2cccc3cccnc23)C1 (centres undefined) was read as CHO parental Ca inactive, OX1R antag-1 inactive, GPR7 antag inactive, OX1R antag-2 58, TAAR1 agonist inactive and TAAR1 antagonist inactive.
For Cn1c(N)c(C(=O)COC(=O)C2(c3ccc(Cl)cc3)CCCC2)c(=O)n(C)c1=O the results were CHO parental Ca inactive, OX1R antag-1 inactive, GPR7 antag inactive, OX1R antag-2 inactive, TAAR1 agonist inactive and TAAR1 antagonist inactive.
Screening COc1cc(OC)c2c(N)c(C#N)c(C(F)(F)C(F)(F)F)nc2c1 returned CHO parental Ca inactive, OX1R antag-1 inactive, GPR7 antag inactive, OX1R antag-2 inactive, TAAR1 agonist inactive and TAAR1 antagonist inactive.
`COc1ccc(Cl)cc1NC(=S)Nc1cccnc1` gave CHO parental Ca inactive, OX1R antag-1 inactive, GPR7 antag inactive, OX1R antag-2 inactive, TAAR1 agonist inactive and TAAR1 antagonist inactive.
For CCCCCCCCCCC[C@@H](C[C@@H]1OC(=O)[C@H]1CCCCCC)OC(=O)[C@H](CC(C)C)NC=O the results were CHO parental Ca inactive, OX1R antag-1 inactive, GPR7 antag inactive, OX1R antag-2 inactive, TAAR1 agonist inactive and TAAR1 antagonist inactive.
`CCCOC(=O)c1cccc(Nc2nc(-c3cccnc3)nc3ccccc23)c1` gave CHO parental Ca inactive, OX1R antag-1 inactive, GPR7 antag inactive, OX1R antag-2 inactive, TAAR1 agonist inactive and TAAR1 antagonist 62.
`C#CCOCCOCCOCCNc1nc(N2CCN(C(=O)CCCCCCCCCCNC(=O)[C@H](CCCCN)n3cc(C)nn3)CC2)nc(N2CCN(C(=O)CCCCCCCCCCNC(=O)[C@@H]([C@H](C)CC)n3cc(CCCCCN)nn3)CC2)n1` gave CHO parental Ca 73, OX1R antag-1 inactive and OX1R antag-2 inactive.
